Results from ChEMBL document CHEMBL1144682, “Glycosyl and polyalcoholic prodrugs of lonidamine” (Bioorg Med Chem Lett, 2008).
Values after ≈ are worked out from the molar mass of the structure shown. Active and inactive are the calls of the source. No cut-off for these calls is given here.

What was measured:
[1] = Partition coefficient, log P of the compound; type: physicochemical; settings: octanol/water
[2] = Stability in rat plasma assessed as half life of hydrolysis; type: ADME, cell-free
Procedure, shortened: (§1)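 Enzymatic hydrolysis in 80% rat plasma or 80% human plasma at 37 °C. t1/2 taken from first-order kinetic plots. Values are means of three experiments with SEM.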

[3] = Stability in human plasma assessed as half life of hydrolysis; type: ADME, cell-free; procedure, shortened: as §1
[4] = Chemical stability assessed as half life of hydrolysis at pH 7.4; type: physicochemical; settings: buffer
Procedure, shortened: (§2)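 Non-enzymatic chemical hydrolysis of the prodrugs in buffer at pH 1.3 (simulated gastric conditions) and in phosphate buffer at pH 7.4, at 37 °C. Followed for up to 120 h. First-order kinetic plots gave Kobs and t1/2. Values are means of three experiments with SEM.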

[5] = Chemical stability assessed as half life of hydrolysis at pH 1.3; type: physicochemical; settings: buffer; procedure, shortened: as §2
[6] = Solubility in water; type: physicochemical; settings: for solubility: water
PC-3 = assay: Growth inhibition of human PC3 cells by SRB assay; type: functional
Procedure, shortened: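 Human PC-3 prostate cancer cells tested by sulforhodamine B assay following the NCI protocol. Concentrations went up to 100 μM, and GI50 was derived.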

[7] = Cytotoxicity against human SKOV cells at 300 uM after 12 hrs; type: functional
Procedure, shortened: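 SK-OV ovarian carcinoma cells treated for 12 h at 50, 150 or 300 μM drug with 0.01% DMSO present. Cell viability read out as % inhibition.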

[8] = Cell cycle arrest in human SKOV cells assessed as decrease in S phase accumulation at 50 uM after 12 hrs by flow cytometry; type: functional, cell-based
Procedure, shortened: (§3)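 SK-OV ovarian carcinoma cells exposed for 12 h to drug at 50 or 150 μM with 0.01% DMSO present. Cells stained with propidium iodide and analysed by flow cytometry for G1, S and G2 distribution. Values are means ± SEM of three independent experiments.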

[9] = Cell cycle arrest in human SKOV cells assessed as decrease in S phase accumulation at 150 uM after 12 hrs by flow cytometry; type: functional, cell-based; procedure, shortened: as §3
[10] = Cell cycle arrest in human SKOV cells assessed as accumulation at G1 phase at 150 uM after 12 hrs by flow cytometry; type: functional, cell-based; procedure, shortened: as §3

Compound | logP [1] | half-life [2] [h] | half-life [3] [h] | half-life [4] [h] | half-life [5] [h] | solubility [6] [µg/mL] | also measured
O=C(O[C@@H]1[C@@H](O)[C@H](O)O[C@H](CO)[C@H]1O)c1nn(Cc2cc(Cl)cc(Cl)c2)c2ccccc12 | 2.19 | 0.534 | 0.711 | 44.1 | > 120 | 118 (≈ 245 µM) | –
O=C(OC[C@H]1O[C@@H](O)[C@H](O)[C@H]1O)c1nn(Cc2cc(Cl)cc(Cl)c2)c2ccccc12 | 3.4 | – | – | – | – | 1.3 (≈ 2.87 µM) | –
O=C(OC[C@@H](O)[C@H](O)COC(=O)c1nn(Cc2cc(Cl)cc(Cl)c2)c2ccccc12)c1nn(Cc2cc(Cl)cc(Cl)c2)c2ccccc12 | – | – | – | – | – | – | Activity ([6]; buffer): Not Active
O=C(OCC(O)CO)c1nn(Cc2cc(Cl)cc(Cl)c2)c2ccccc12 (stereo not given) | 3.96 | – | – | – | – | 0.51 (≈ 1.29 µM) | –
O=C(O[C@@H]([C@H](O)[C@H](O)CO)[C@H](O)CO)c1nn(Cc2cc(Cl)cc(Cl)c2)c2ccccc12 | 2.55 | 2.17 | 6 | 80.7 | > 120 | 137 (≈ 283 µM) | GI50 (PC-3): 3.16 µM; inhibition at 300 µM [7]: 30%
O=C(OC[C@H]1OC(O)[C@H](O)[C@@H](O)[C@H]1O)c1nn(Cc2cc(Cl)cc(Cl)c2)c2ccccc12 (stereo not given in full) | 2.54 | 0.995 | 2.06 | 114 | > 120 | 84.3 (≈ 174 µM) | Activity [8]: Active; Activity [9]: Active; GI50 (PC-3): 3.16 µM; Activity [10]: Active; inhibition at 300 µM [7]: 60%
O=C(O)c1nn(Cc2ccc(Cl)cc2Cl)c2ccccc12 [LONIDAMINE] | 1.3 | – | – | – | – | 17 (≈ 52.9 µM) | Activity (PC-3): inactive
O=C(OC[C@@H](O)[C@H](O)CO)c1nn(Cc2cc(Cl)cc(Cl)c2)c2ccccc12 | 3.04 | – | – | – | – | 1.2 (≈ 2.82 µM) | –
